What was measured:
[1] = target: T1, Glutaminyl-peptide cyclotransferase (Homo sapiens, UniProt Q16769); assay: Inhibition of human recombinant glutaminyl cyclase expressed in Escherichia coli at 100 uM using H-Gln-Gln-H substrate measured for 15 mins by spectrophotometry relative to control
Target sequence in this assay (Q16769 29-361 limits assumed): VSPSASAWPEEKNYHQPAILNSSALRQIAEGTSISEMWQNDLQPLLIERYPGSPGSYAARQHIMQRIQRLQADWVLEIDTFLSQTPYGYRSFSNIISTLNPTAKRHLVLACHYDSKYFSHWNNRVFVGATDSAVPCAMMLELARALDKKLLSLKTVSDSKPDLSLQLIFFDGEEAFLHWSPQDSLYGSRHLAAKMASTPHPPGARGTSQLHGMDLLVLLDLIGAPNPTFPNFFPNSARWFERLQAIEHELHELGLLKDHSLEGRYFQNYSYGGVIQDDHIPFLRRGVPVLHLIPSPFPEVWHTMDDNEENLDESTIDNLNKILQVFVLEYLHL

[2] = target: T1, Glutaminyl-peptide cyclotransferase; assay: Inhibition of human recombinant glutaminyl cyclase expressed in Escherichia coli using H-Gln-Gln-H substrate measured for 15 mins by spectrophotometry
Outline: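 Recombinant hQC expressed in E. coli is tested in a glutamic acid dehydrogenase-coupled reaction: 0–4 mM H-Gln-Gln-H, 30 units/ml GDH, 0.5 mM NADH/H+, 15 mM α-ketoglutaric acid, 0.05 M Tris–HCl pH 8.0. Inhibitor is added at several concentrations with the enzyme to start the reaction, and A340 loss is read over 15 min. IC50 is read graphically from log concentration vs % inhibition. Triplicate.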
Target sequence in this assay (Q16769 whole entry): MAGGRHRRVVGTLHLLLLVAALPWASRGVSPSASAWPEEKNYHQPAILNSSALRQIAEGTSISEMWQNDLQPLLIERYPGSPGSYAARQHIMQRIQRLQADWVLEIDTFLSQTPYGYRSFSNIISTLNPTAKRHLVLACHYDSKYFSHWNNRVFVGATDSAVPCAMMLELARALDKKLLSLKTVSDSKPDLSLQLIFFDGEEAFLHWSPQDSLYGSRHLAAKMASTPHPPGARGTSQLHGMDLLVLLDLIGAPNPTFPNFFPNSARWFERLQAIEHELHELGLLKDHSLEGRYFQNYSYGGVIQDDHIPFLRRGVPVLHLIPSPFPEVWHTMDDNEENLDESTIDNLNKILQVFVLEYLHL

COc1ccc(-c2cc(=O)c3c(O)cc(O)cc3o2)c(OC)c1
inhibition [1]: 71.7%

COc1ccc(-c2cc(=O)c3ccc(O)cc3o2)cc1
inhibition [1]: 75.2%

O=c1cc(-c2ccc(O)cc2)oc2cc(O)ccc12
inhibition [1]: 71.8% | IC50 [2]: 45.2 µM

O=c1cc(-c2ccc(O)cc2)oc2cc(O)cc(O)c12
inhibition [1]: 75.2%

From ChEMBL document CHEMBL3779838, “Inhibitory effect of flavonoids on human glutaminyl cyclase” (Bioorg Med Chem, 2016)
